Measurements as given in ChEMBL document CHEMBL1121657, “Effects of 1-arylpyrroles and naphthoflavones upon cytochrome P-450 dependent monooxygenase activities” (J Med Chem, 1981).

Experiments:
[1] = organism: Rattus norvegicus; experiment: Compound was evaluated for alpha -rate constant, in liver microsomes from 3-methylcholanthrene-exposed rats; details: Microsome
Procedure, shortened: (§1)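 Rats (male Sprague-Dawley, 75-125 g) dosed ip with 3MC or βNF, 50 mg/kg in corn oil, on 3 successive days; liver microsomes isolated day 4. 7-Ethoxycoumarin deethylation (2.5-300 μM substrate) measured with inhibitor present; KM and Vmax by Eisenthal–Cornish-Bowden direct linear method. Ki from x-intercept of least-squares KM/Vmax vs [I]; αKi from x-intercept of 1/Vmax vs [I].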

[2] = organism: Rattus norvegicus; experiment: Compound was evaluated for alpha -rate constant, in liver microsomes from beta-naphthoflavone-exposed rats; details: Microsome; procedure, shortened: as §1
[3] = organism: Rattus norvegicus; experiment: Michaelis-Menten constant for 7-ethoxycoumarin deethylation in rat liver microsomes exposed to beta-naphthoflavone at 27.5 uM; details: Microsome
Procedure, shortened: (§2)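 Liver microsomes from male Sprague-Dawley rats given 3MC or βNF ip (50 mg/kg/day, corn oil, 3 days), harvested day 4. NADPH-regenerating system in 0.1 M Tris-HCl pH 7.4. Substrate 2.5-300 μM final. Inhibitor added from methanol stock. Reaction started with 0.375-0.56 mg microsomal protein, run 4 min at 37 °C, stopped with TCA. 7-Hydroxycoumarin fluorescence read at pH 10.3. At least four assays per substrate concentration. KM and Vmax by direct linear method, with distribution-free 95% confidence limits.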

[4] = Compound was evaluated for inhibition constant, in liver microsomes from beta-naphthoflavone-exposed rats; set-up: species or system Rattus norvegicus, Microsome
[5] = organism: Rattus norvegicus; experiment: Michaelis-Menten constant for 7-ethoxycoumarin deethylation in rat liver microsomes exposed to beta-naphthoflavone at 50 uM; details: Microsome
Procedure, shortened: (§3)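 Liver microsomes from young male Sprague-Dawley rats (75-125 g) given the inducer ip in corn oil at 50 mg/kg on 3 successive days, microsomes isolated on day 4. 7-Ethoxycoumarin (2.5 to 300 μM final) in 0.1 M Tris-HCl pH 7.4 with NADPH-regenerating system. Reaction started with microsomal protein (0.375-0.56 mg), run 4 min at 37 °C, stopped with TCA. 7-Hydroxycoumarin read fluorometrically at pH 10.3. Inhibitor added from methanol stock, ≥4 assays per condition. KM/Vmax obtained by the Eisenthal–Cornish-Bowden direct linear method with 95% distribution-free confidence limits.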

[6] = organism: Rattus norvegicus; experiment: Maximum rate constant for 7-ethoxycoumarin deethylation in rat liver microsomes exposed to 3-methylcholanthrene at concentration of 25 nM; details: Microsome
[7] = organism: Rattus norvegicus; experiment: Maximum rate constant for 7-ethoxycoumarin deethylation in rat liver microsomes exposed to beta-naphthoflavone at concentration of 27.5 uM; details: Microsome; procedure, shortened: as §2
[8] = organism: Rattus norvegicus; experiment: Michaelis-Menten constant for 7-ethoxycoumarin deethylation in rat liver microsomes exposed to beta-naphthoflavone at 5 uM; details: Microsome; procedure, shortened: as §2
[9] = organism: Rattus norvegicus; experiment: Michaelis-Menten constant for 7-ethoxycoumarin deethylation in rat liver microsomes exposed to 3-methylcholanthrene at a concentration of 50 uM; details: Microsome; procedure, shortened: as §2
[10] = organism: Rattus norvegicus; experiment: Maximum rate constant for 7-ethoxycoumarin deethylation in rat liver microsomes exposed to 3-methylcholanthrene at concentration of 50 nM; details: Microsome
[11] = organism: Rattus norvegicus; experiment: Michaelis-Menten constant for 7-ethoxycoumarin deethylation in rat liver microsomes exposed to 3-methylcholanthrene at a concentration of 10 nM; details: Microsome
[12] = organism: Rattus norvegicus; experiment: Michaelis-Menten constant for 7-ethoxycoumarin deethylation in rat liver microsomes exposed to 3-methylcholanthrene at a concentration of 25 uM; details: Microsome; procedure, shortened: as §2
[13] = organism: Rattus norvegicus; experiment: Maximum rate constant for 7-ethoxycoumarin deethylation in rat liver microsomes exposed to beta-naphthoflavone at 5 uM; details: Microsome; procedure, shortened: as §2
[14] = Compound was evaluated for inhibition constant, in liver microsomes from 3-methylcholanthrene-exposed rats; set-up: species or system Rattus norvegicus, Microsome
[15] = organism: Rattus norvegicus; experiment: Maximum rate constant for 7-ethoxycoumarin deethylation in rat liver microsomes exposed to beta-naphthoflavone at 50 uM; details: Microsome; procedure, shortened: as §2
[16] = organism: Rattus norvegicus; experiment: Vmax determined by 7-ethoxycoumarin deethylation in the presence by liver microsomes from rats exposed to 3-methylcholanthrene at concentration of 10 nM; details: Microsome
[17] = organism: Rattus norvegicus; experiment: Michaelis-Menten constant for 7-ethoxycoumarin deethylation in rat liver microsomes exposed to 3-methylcholanthrene at concentration of 25 nM; details: Microsome
[18] = organism: Rattus norvegicus; experiment: Michaelis-Menten constant for 7-ethoxycoumarin deethylation in rat liver microsomes exposed to 3-methylcholanthrene at concentration of 50 nM; details: Microsome
[19] = organism: Rattus norvegicus; experiment: Maximum rate constant for 7-ethoxycoumarin deethylation in rat liver microsomes exposed to beta-naphthoflavone at 1500 uM; details: Microsome; procedure, shortened: as §2
[20] = organism: Rattus norvegicus; experiment: Michaelis-Menten constant for 7-ethoxycoumarin deethylation in rat liver microsomes exposed to 3-methylcholanthrene at concentration of 75 nM; details: Microsome
[21] = organism: Rattus norvegicus; experiment: Michaelis-Menten constant for 7-ethoxycoumarin deethylation in rat liver microsomes exposed to beta-naphthoflavone at 1000 nM; details: Microsome
[22] = organism: Rattus norvegicus; experiment: Michaelis-Menten constant for 7-ethoxycoumarin deethylation in rat liver microsomes exposed to beta-naphthoflavone at 500 uM; details: Microsome; procedure, shortened: as §3
[23] = organism: Rattus norvegicus; experiment: Maximum rate constant for 7-ethoxycoumarin deethylation in rat liver microsomes exposed to 3-methylcholanthrene at concentration of 75 nM; details: Microsome
[24] = organism: Rattus norvegicus; experiment: Maximum rate constant for 7-ethoxycoumarin deethylation in rat liver microsomes exposed to beta-naphthoflavone at 1000 nM; details: Microsome
[25] = organism: Rattus norvegicus; experiment: Michaelis-Menten constant for 7-ethoxycoumarin deethylation in rat liver microsomes exposed to beta-naphthoflavone at 1500 nM; details: Microsome
[26] = organism: Rattus norvegicus; experiment: Maximum rate constant for 7-ethoxycoumarin deethylation in rat liver microsomes exposed to beta-naphthoflavone at 500 uM; details: Microsome; procedure, shortened: as §2
[27] = organism: Rattus norvegicus; experiment: Michaelis-Menten constant for 7-ethoxycoumarin deethylation in rat liver microsomes exposed to exposed to 3-methylcholanthrene at concentration; details: Microsome
[28] = organism: Rattus norvegicus; experiment: Maximum rate constant for 7-ethoxycoumarin deethylation in rat liver microsomes exposed to 3-methylcholanthrene at concentration of 200 uM; details: Microsome, 225 nM, in the assay text read “225 nM” for “200 uM”; procedure, shortened: as §2
[29] = organism: Rattus norvegicus; experiment: Michaelis-Menten constant for 7-ethoxycoumarin deethylation in rat liver microsomes exposed to 3-methylcholanthrene at concentration of 100 uM; details: Microsome; procedure, shortened: as §2
[30] = organism: Rattus norvegicus; experiment: Compound was evaluated for alpha -rate constant, in liver microsomes from beta-naphthoflavone-exposed rats; competitive inhibition; details: Microsome; procedure, shortened: as §1
[31] = organism: Rattus norvegicus; experiment: Maximum rate constant for 7-ethoxycoumarin deethylation in rat liver microsomes exposed to beta-naphthoflavone at concentration of 1500 uM; details: Microsome; procedure, shortened: as §2
[32] = organism: Rattus norvegicus; experiment: Maximum rate constant for 7-ethoxycoumarin deethylation in rat liver microsomes exposed to beta-naphthoflavone at concentration of 1000 uM; details: Microsome; procedure, shortened: as §2
[33] = organism: Rattus norvegicus; experiment: Maximum rate constant for 7-ethoxycoumarin deethylation in rat liver microsomes exposed to beta-naphthoflavone at concentration of 500 uM; details: Microsome; procedure, shortened: as §2
[34] = organism: Rattus norvegicus; experiment: Maximum rate constant for 7-ethoxycoumarin deethylation in rat liver microsomes exposed to 3-methylcholanthrene at concentration of 100 nM; details: Microsome

Row | Alpha Ki [1] [nM] | Alpha Ki [2] [nM] | Ki [4] [nM] | Vmax (pM min-1 mg-1) [6] | Vmax (pM min-1 mg-1) [10] | Ki [14] [nM] | Km [18] [µM] | Km [21] [µM] | Km [22] [µM] | Km [25] [µM] | Structure (SMILES) | also measured
1 | 33 | 48 | 24 | 108 | 69 | 17 | – | – | – | – | O=c1cc(-c2ccccc2)oc2c1ccc1ccccc12 [ALPHA-NAPHTHOFLAVONE] | Km [3]: 17 µM; Km [5]: 25.7 µM; Vmax (pM min-1 mg-1) [7]: 904; Km [8]: 18.5 µM; Km [9]: 23.4 µM; Km [11]: 19.6 µM; Km [12]: 17.3 µM; Vmax (pM min-1 mg-1) [13]: 1220; Vmax (pM min-1 mg-1) [15]: 665; Vmax (pM min-1 mg-1) [16]: 137
2 | 280 | 4000 | 130 | 159 | 143 | 26 | 26.6 | 60 | 33.9 | 93.2 | O=c1cc(-c2ccccc2)oc2ccc3ccccc3c12 [BETA-NAPHTHOFLAVONE] | Km [17]: 19.2 µM; Vmax (pM min-1 mg-1) [19]: 1000; Km [20]: 39.7 µM; Vmax (pM min-1 mg-1) [23]: 134; Vmax (pM min-1 mg-1) [24]: 1100; Vmax (pM min-1 mg-1) [26]: 1200
3 | 570 | – | 190 | – | 153 | 33 | 22.3 | 115 | 50.3 | 136 | O=c1cc(-c2ccccc2)oc2ccccc12 [FLAVONE] | Km [27]: 62.6 µM; Vmax (pM min-1 mg-1) [28]: 120; Km [29]: 35.8 µM; Alpha Ki [30]: Competitive inhibition; Vmax (pM min-1 mg-1) [31]: 1330; Vmax (pM min-1 mg-1) [32]: 1370; Vmax (pM min-1 mg-1) [33]: 1340; Vmax (pM min-1 mg-1) [34]: 149

Row | Structure (SMILES) | Alpha Ki [1] [nM] | Alpha Ki [2] [nM] | Ki [4] [nM] | Vmax (pM min-1 mg-1) [6] | Vmax (pM min-1 mg-1) [10] | Ki [14] [nM] | Km [18] [µM] | Km [21] [µM] | Km [22] [µM] | Km [25] [µM] | also measured
4 | c1ccc(-c2c[nH]cn2)cc1 | 64000 | 75000 | – | – | – | – | – | – | – | – | –
